Results from ChEMBL document CHEMBL1949525, “Boranophosphate isoster controls P2Y-receptor subtype selectivity and metabolic stability of dinucleoside polyphosphate analogues” (J Med Chem, 2012).
The source made the active and inactive calls. The rule behind the calls is not given here.

Experiments:
[1] = Stability of the compound assessed as human e-NPP1-mediated hydrolysis at pH 8.5 after 20 mins by HPLC analysis; type: ADME; conditions: buffer, pH 8.5, 20 min
Procedure, shortened: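 Human NPP1 preparation preincubated 3 min at 37 °C in 1 mM CaCl2, 200 mM NaCl, 10 mM KCl, 100 mM Tris, pH 8.5. Started with 0.2 mM dinucleotide solution (added volume) and stopped after 20 min in ice-cold perchloric acid. Neutralised with KOH, then NMP formation followed by HPLC. Percent substrate hydrolysed is the mean of two experiments run in triplicate.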

[2] = Stability of the compound assessed as human e-NPP3-mediated compound hydrolysis by HPLC analysis; type: ADME
[3] = Chemical stability of the compound at pH mimicking gastric juice acidity; type: physicochemical; conditions: simulated gi fluid
[4] = Chemical stability of the compound at physiological conditions; type: physicochemical
[5] = Selectivity ratio of EC50 for rat P2Y purinoceptor 6 receptor to EC50 for turkey P2Y purinoceptor 1 receptor
Procedure, shortened: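 1321N1 astrocytoma cells lacking endogenous P2Y receptors, stably transfected with turkey P2Y1, human P2Y2, human P2Y4 or rat P2Y6, grown in DMEM with 5% FBS, penicillin/streptomycin and 500 µg/mL G-418. Fura-2-loaded cell suspensions were exposed at 37 °C in 10 mM Hepes-buffered saline, pH 7.4, with 1 mM CaCl2 and 1 mM MgCl2. Peak [Ca2+]i rise by dual-excitation spectrofluorometry across concentrations; EC50 from curve fits; three experiments on separate days per subtype.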

[6] = biological target: P2Y purinoceptor 1 (Meleagris gallopavo) (UniProt P49652); assay: Antagonist activity at turkey P2Y purinoceptor 1 expressed in human 1321N1 cells assessed as inhibition of 2-Sme-ADP-induced increase in intracellular calcium concentration by spectrofluorimetry; type: functional, cell-based
Chain of P2Y purinoceptor 1 (Meleagris gallopavo) (P49652 whole entry): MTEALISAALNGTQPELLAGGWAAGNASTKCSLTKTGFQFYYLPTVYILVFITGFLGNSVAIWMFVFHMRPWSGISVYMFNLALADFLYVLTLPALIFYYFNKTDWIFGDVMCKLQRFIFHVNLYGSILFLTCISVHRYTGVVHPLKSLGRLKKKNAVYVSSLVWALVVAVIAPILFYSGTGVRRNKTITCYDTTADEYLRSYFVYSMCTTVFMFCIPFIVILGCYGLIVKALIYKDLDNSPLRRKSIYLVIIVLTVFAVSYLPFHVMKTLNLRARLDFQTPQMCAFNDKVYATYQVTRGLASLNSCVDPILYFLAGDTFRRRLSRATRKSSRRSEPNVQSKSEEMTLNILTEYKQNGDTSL
Procedure, shortened: (§1)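 Fura-2-loaded 1321N1 transfectants (turkey P2Y1, human P2Y2/P2Y4, rat P2Y6) in Hepes-buffered saline, pH 7.4, at 37 °C. Analogues were tested against equimolar reference agonist: 2-MeS-ADP for P2Y1, UTP for P2Y2/4, UDP for P2Y6. Blockade of the [Ca2+]i rise was followed by dual-excitation spectrofluorometry.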

P2Y purinoceptor 2 [7] = biological target: T1, P2Y purinoceptor 2 (Homo sapiens, UniProt P41231); assay: Antagonist activity at human P2Y purinoceptor 2 expressed in human 1321N1 cells assessed as inhibition of UTP-induced increase in intracellular calcium concentration by spectrofluorimetry; type: functional, cell-based; procedure, shortened: as §1
T1 sequence (P41231 whole entry): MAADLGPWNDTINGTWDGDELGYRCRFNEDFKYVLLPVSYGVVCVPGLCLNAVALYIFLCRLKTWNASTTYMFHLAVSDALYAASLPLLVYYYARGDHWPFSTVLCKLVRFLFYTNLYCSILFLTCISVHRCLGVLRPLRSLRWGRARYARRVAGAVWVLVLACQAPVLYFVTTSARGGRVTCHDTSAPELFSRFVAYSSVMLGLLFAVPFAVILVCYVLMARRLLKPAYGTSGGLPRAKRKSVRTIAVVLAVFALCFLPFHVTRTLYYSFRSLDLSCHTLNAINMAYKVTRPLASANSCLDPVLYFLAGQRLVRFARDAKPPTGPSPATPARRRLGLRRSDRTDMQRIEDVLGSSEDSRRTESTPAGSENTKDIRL

P2Y purinoceptor 4 = P2Y purinoceptor 4 (Homo sapiens, UniProt P51582); assay: Antagonist activity at human P2Y purinoceptor 4 expressed in human 1321N1 cells assessed as inhibition of UTP-induced increase in intracellular calcium concentration by spectrofluorimetry; type: functional, cell-based; procedure, shortened: as §1
Chain of P2Y purinoceptor 4 (P51582 whole entry): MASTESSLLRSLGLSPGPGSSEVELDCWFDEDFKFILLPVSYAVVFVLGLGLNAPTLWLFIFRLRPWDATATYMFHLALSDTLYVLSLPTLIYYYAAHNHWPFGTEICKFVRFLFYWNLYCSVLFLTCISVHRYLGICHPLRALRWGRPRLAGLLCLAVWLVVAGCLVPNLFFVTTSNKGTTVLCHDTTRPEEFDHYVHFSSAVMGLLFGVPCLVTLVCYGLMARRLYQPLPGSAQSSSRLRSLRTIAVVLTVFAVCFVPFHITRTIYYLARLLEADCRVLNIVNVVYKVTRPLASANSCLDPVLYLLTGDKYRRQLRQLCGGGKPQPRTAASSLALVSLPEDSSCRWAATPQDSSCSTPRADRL

[8] = biological target: P2Y purinoceptor 6 (Rattus norvegicus) (UniProt Q63371); assay: Antagonist activity at rat P2Y purinoceptor 6 expressed in human 1321N1 cells assessed as inhibition of UDP-induced increase in intracellular calcium concentration by spectrofluorimetry; type: functional, cell-based; procedure, shortened: as §1
Chain of P2Y purinoceptor 6 (Rattus norvegicus) (Q63371 whole entry): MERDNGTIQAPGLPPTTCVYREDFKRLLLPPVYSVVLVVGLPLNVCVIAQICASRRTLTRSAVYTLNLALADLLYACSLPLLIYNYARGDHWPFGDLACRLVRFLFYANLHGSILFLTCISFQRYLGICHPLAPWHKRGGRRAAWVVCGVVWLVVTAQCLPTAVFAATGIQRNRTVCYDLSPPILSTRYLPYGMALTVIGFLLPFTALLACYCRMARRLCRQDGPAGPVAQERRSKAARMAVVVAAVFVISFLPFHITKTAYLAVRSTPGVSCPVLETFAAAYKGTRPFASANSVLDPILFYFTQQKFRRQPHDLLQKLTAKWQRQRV

[9] = biological target: P2Y purinoceptor 6 (Rattus norvegicus) (UniProt Q63371); assay: Agonist activity at rat P2Y purinoceptor 6 expressed in human 1321N1 cells assessed as increase in intracellular calcium concentration at 100 uM by spectrofluorimetry; type: functional, cell-based
[10] = biological target: P2Y purinoceptor 1 (Meleagris gallopavo) (UniProt P49652); assay: Agonist activity at turkey P2Y purinoceptor 1 expressed in human 1321N1 cells assessed as increase in intracellular calcium concentration at 100 uM by spectrofluorimetry; type: functional, cell-based
P2Y purinoceptor 2 [11] = biological target: T1, P2Y purinoceptor 2; assay: Agonist activity at human P2Y purinoceptor 2 expressed in human 1321N1 cells assessed as increase in intracellular calcium concentration at 100 uM by spectrofluorimetry; type: functional, cell-based

SMILES	Stability [1]	Stability [2]	Stability [3]	Stability [4]	Ratio EC50 [5]	Activity [6]	Activity (P2Y purinoceptor 2 [7])	Activity (P2Y purinoceptor 4)	Activity [8]	Activity [9]	Activity [10]	Activity (P2Y purinoceptor 2 [11])
BP(=O)(OP(=O)(O)OC[C@H]1O[C@@H](n2cnc3c(N)ncnc32)[C@H](O)[C@@H]1O)OP(=O)(O)OC[C@H]1O[C@@H](n2cnc3c(N)ncnc32)[C@H](O)[C@@H]1O.CCCCN(CCCC)CCCC.CCCCN(CCCC)CCCC.CCCCN(CCCC)CCCC	Stable	Stable	Stable	Stable								
BP(=O)(OP(=O)(O)OC[C@H]1O[C@@H](n2cnc3c(N)ncnc32)[C@H](O)[C@@H]1O)OP(=O)(O)OP(=O)(O)OC[C@H]1O[C@@H](n2ccc(=O)[nH]c2=O)[C@H](O)[C@@H]1O.CCCCN(CCCC)CCCC.CCCCN(CCCC)CCCC.CCCCN(CCCC)CCCC.CCCCN(CCCC)CCCC (mixture of isomers)					42							
BP(=O)(OP(=O)(O)OC[C@H]1O[C@@H](n2cnc3c(N)ncnc32)[C@H](O)[C@@H]1O)OP(=O)(O)OP(=O)(O)OC[C@H]1O[C@@H](n2cnc3c(N)ncnc32)[C@H](O)[C@@H]1O.CCCCN(CCCC)CCCC.CCCCN(CCCC)CCCC.CCCCN(CCCC)CCCC.CCCCN(CCCC)CCCC (stereo in doubt; 6A)						inactive	inactive	inactive	inactive	Active		
BP(=O)(OP(=O)(O)OC[C@H]1O[C@@H](n2cnc3c(N)ncnc32)[C@H](O)[C@@H]1O)OP(=O)(O)OP(=O)(O)OC[C@H]1O[C@@H](n2cnc3c(N)ncnc32)[C@H](O)[C@@H]1O.CCCCN(CCCC)CCCC.CCCCN(CCCC)CCCC.CCCCN(CCCC)CCCC.CCCCN(CCCC)CCCC (stereo in doubt; 6B)						inactive	inactive	inactive	inactive	Active		
BP(=O)(OP(=O)(O)OC[C@H]1O[C@@H](n2ccc(=O)[nH]c2=O)[C@H](O)[C@@H]1O)OP(=O)(O)OP(=O)(O)OC[C@H]1O[C@@H](n2ccc(=O)[nH]c2=O)[C@H](O)[C@@H]1O.CCCCN(CCCC)CCCC.CCCCN(CCCC)CCCC.CCCCN(CCCC)CCCC.CCCCN(CCCC)CCCC (stereo in doubt; 7A)						inactive	inactive	inactive	inactive		Active	Active
